This assay concerns the target Vasopressin V2 receptor (Sus scrofa) (UniProt P32307). The assay can be described thus: Affinity towards vasopressin receptor in porcine renal medullary membrane using [3H]LVP. The assay is classed as cell membranes. Particulars: Renal medulla. In a few lines: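 Pig kidney medullary membrane preparation; displacement of [³H]LVP binding. IC50 taken as the ligand concentration giving 50% inhibition of binding; Kbind calculated by the competitive-inhibition equation Kbind = IC50/(1 + L/KD), with KD the dissociation constant of [³H]LVP.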

Bridge positions count the residues as written; N and C are the ends. Square brackets hold non-standard residues; d marks the D form. Peptide text beside a SMILES is read from it. Mpa = O=C(O)CCS Bounds are passed on as bounds.

Sequence of Vasopressin V2 receptor (Sus scrofa) (P32307 whole entry): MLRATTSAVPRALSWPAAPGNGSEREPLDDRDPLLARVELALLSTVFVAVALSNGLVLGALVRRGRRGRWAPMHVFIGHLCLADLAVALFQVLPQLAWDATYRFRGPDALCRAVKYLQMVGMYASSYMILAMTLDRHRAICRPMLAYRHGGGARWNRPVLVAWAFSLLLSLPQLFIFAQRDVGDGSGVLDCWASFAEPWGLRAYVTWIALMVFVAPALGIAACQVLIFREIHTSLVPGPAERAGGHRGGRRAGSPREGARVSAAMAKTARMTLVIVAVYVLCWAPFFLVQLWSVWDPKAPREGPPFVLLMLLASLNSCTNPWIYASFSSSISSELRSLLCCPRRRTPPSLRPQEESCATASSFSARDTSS

On to `CC(C)[C@@H]1NC(=O)[C@H](Cc2ccccc2)NC(=O)[C@H](Cc2ccc(O)cc2)NC(=O)CCSSC[C@@H](C(=O)N[C@@H](CCCN=C(N)N)C(=O)N[C@@H](CCCN=C(N)N)C(N)=O)NC(=O)[C@H](CC(N)=O)NC1=O` ([Mpa]YFVNCRR-NH2; disulfide 1-6), for which the K bind is greater than 1000 nM.

The record behind these values is ChEMBL document CHEMBL1123570, “Potent vasopressin antagonists modified at the carboxy-terminal tripeptide tail” (J Med Chem, 1987).
